Laboratory results taken from ChEMBL document CHEMBL3232903, “New pyrazolobenzothiazine derivatives as hepatitis C virus NS5B polymerase palm site I inhibitors” (J Med Chem, 2014).

What was measured:
[1] = system: Hepatitis C virus isolate HC-J4; assay: Inhibition of RNA-dependent RNA polymerase activity of HCV genotype 1b HC-J4 recombinant N-terminal histidine tagged C-terminal 21 aminoacids truncated NS5B polymerase at 50 uM after 1 hr by standard primer dependent elongation assay
Procedure, shortened: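 Recombinant NS5BCΔ21 genotype 1b in a primer-dependent elongation assay. […] IC50 is the concentration halving enzyme activity in vitro; mean ± SD of two independent experiments in duplicate.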

[2] = Inhibition of RNA-dependent RNA polymerase activity of HCV genotype 1b HC-J4 recombinant N-terminal histidine tagged C-terminal 21 aminoacids truncated NS5B polymerase after 1 hr by standard primer dependent elongation assay; design: species or system Hepatitis C virus isolate HC-J4
Procedure, shortened: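 Recombinant NS5BCΔ21 genotype 1b in a primer-dependent elongation assay. IC50 is the concentration halving enzyme activity in vitro; mean ± SD of two independent experiments in duplicate.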

[3] = system: Hepatitis C virus; assay: Antiviral activity against HCV genotype 1b I389luc-ubi-neo/NS3-3'/5.1 replicon infected in human Huh5-2 cells assessed as inhibition of virus replication by luciferase assay; assay type: functional, cell-based, Hepacivirus hominis; conditions: Huh-5-2
[4] = Cytostatic activity against human Huh5-2 cells carrying HCV genotype 1b I389luc-ubi-neo/NS3-3'/5.1 replicon assessed as reduction in metabolic activity after 72 hrs by MTS assay; assay type: ADME, cell-based, Huh-5-2; conditions: for CC50: huh-5-2, 72 h
Procedure, shortened: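 Replicon-bearing Huh-5-2 cells run in parallel with the antiviral read-out; CC50 is the concentration halving MTS bioreduction to formazan, taken as the antimetabolic effect on host cells; mean ± SD from at least three dose–response curves.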

[5] = Cytotoxicity against human Huh5-2 cells carrying HCV genotype 1b I389luc-ubi-neo/NS3-3'/5.1 replicon assessed as cell morphological changes after 72 hrs by microscopic analysis; assay type: cell-based; conditions: huh-5-2, 72 h
Procedure, shortened: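 Huh-5-2 replicon cells examined by microscopy for changes in cell morphology after 72 h of compound treatment.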

[6] = Selectivity index, ratio of CC50 for human Huh5-2 cells to EC50 for HCV genotype 1b I389luc-ubi-neo/NS3-3'/5.1 replicon infected in human Huh5-2 cells; design: species or system Huh-5-2
[7] = Induction of steatosis in human Huh-9-13 cells assessed as intracellular accumulation of […] lipids at 100 uM by Nile Red staining; assay type: cell-based

Structure (SMILES)	inhibition [1] [%]	IC50 [2] [µM]	EC50 [3] [µM]	CC50 [4] [µM]	Activity [5]	Ratio CC50/EC50 [6]	EC90 [3] [µM]	CC50 at 72 h [4] [µM]	Activity [7]
CN1c2c(C(=O)Nc3ccc(NS(C)(=O)=O)cc3)nn(-c3ccccc3Br)c2-c2ccccc2S1(=O)=O	> 50	26.5	12	107	Toxic	8.9	–	–	–
CN1c2c(C(=O)Nc3ccc(OCC(N)=O)cc3)nn(-c3cccc(F)c3)c2-c2ccccc2S1(=O)=O	< 50	> 50	15	> 192	Toxic	>13	34	–	–
Cc1ccc(-n2nc(C(=O)Nc3ccc(NS(C)(=O)=O)cc3)c3c2-c2ccccc2S(=O)(=O)N3C)cc1Cl	> 50	8	7	> 175	Toxic	>25	37	–	–
CN1c2c(C(=O)Nc3ccc(NS(C)(=O)=O)cc3)n[nH]c2-c2ccccc2S1(=O)=O	< 50	> 50	88.2	155	Toxic	2.5	65.2	–	–
COc1ccc(-n2nc(C(=O)Nc3ccc(NS(C)(=O)=O)cc3)c3c2-c2ccccc2S(=O)(=O)N3C)cc1	< 50	> 50	8.1	> 226	Non-toxic	>28	25	–	–
CN1c2c(NC(=O)c3ccc(NS(C)(=O)=O)cc3)nn(-c3cccc(F)c3)c2-c2ccccc2S1(=O)=O	< 50	> 50	80.8	160	Toxic	2.3	–	–	–
Cc1ccc(-n2nc(C(=O)Nc3ccc(NS(C)(=O)=O)cc3)c3c2-c2ccccc2S(=O)(=O)N3C)cc1C	< 50	> 50	6.2	> 181	Toxic	>29	20	–	–
CN1c2c(C(=O)Nc3ccc(NS(C)(=O)=O)cc3)nn(-c3cccc(F)c3)c2-c2ccccc2S1(=O)=O	–	–	–	–	–	–	–	> 370	–
CN1c2c(C(=O)Nc3ccc(NS(C)(=O)=O)cc3)nn(C3CCCCC3)c2-c2ccccc2S1(=O)=O	> 50	43	4.5	44	Toxic	9.7	11	–	–
Cc1cccc(-n2nc(C(=O)Nc3ccc(NS(C)(=O)=O)cc3)c3c2-c2ccccc2S(=O)(=O)N3C)c1	> 50	21.2	5.1	> 233	Toxic	>46	11.8	–	–
CN1c2c(C(=O)Nc3ccc(NS(C)(=O)=O)cc3)nn(-c3ccc(Cl)c(C(F)(F)F)c3)c2-c2ccccc2S1(=O)=O	< 50	> 50	6.4	> 160	Toxic	>25	–	–	–
CN1c2c(C(=O)Nc3ccc(NS(C)(=O)=O)cc3)nn(-c3cccc(Br)c3)c2-c2ccccc2S1(=O)=O	> 50	7.7	8.3	> 166	Toxic	>20	26	–	–
CN1c2c(C(=O)Nc3ccc(NS(C)(=O)=O)cc3)nn(-c3ccc(F)c(F)c3)c2-c2ccccc2S1(=O)=O	> 50	25.4	13.9	138	Toxic	9.9	–	–	–
CN1c2c(C(=O)Nc3ccc(NS(C)(=O)=O)cc3)nn(-c3ccc(C(F)(F)F)cc3)c2-c2ccccc2S1(=O)=O	> 50	36.3	7.3	> 169	Toxic	>23	31.2	–	–
CN1c2c(C(=O)Nc3ccc(NS(C)(=O)=O)cc3)nn(-c3ccc(Cl)cc3)c2-c2ccccc2S1(=O)=O	> 50	7.9	8.1	> 224	Non-toxic	>28	23.3	–	Toxic
CN1c2c(C(=O)Nc3ccc(NS(C)(=O)=O)cc3)nn(-c3ccccc3Cl)c2-c2ccccc2S1(=O)=O	> 50	17.8	7.4	> 224	Toxic	>30	20.8	–	–
CN1c2c(C(=O)Nc3ccc(NS(C)(=O)=O)cc3)nn(-c3ccccc3C(F)(F)F)c2-c2ccccc2S1(=O)=O	< 50	> 50	25	> 169	Toxic	>7	–	–	–
COc1cccc(-n2nc(C(=O)Nc3ccc(NS(C)(=O)=O)cc3)c3c2-c2ccccc2S(=O)(=O)N3C)c1	< 50	> 50	11	> 181	Toxic	>16	–	–	–
CN1c2c(C(=O)Nc3ccccc3)nn(-c3cccc(F)c3)c2-c2ccccc2S1(=O)=O	< 50	> 50	4.5	56	Toxic	12	–	–	–
CN1c2c(C(=O)Nc3ccc(NS(C)(=O)=O)cc3)nn(-c3cccc(C(F)(F)F)c3)c2-c2ccccc2S1(=O)=O	> 50	23.7	7.7	> 211	Toxic	>28	33.2	–	–
CN1c2c(C(=O)Nc3ccc(NS(C)(=O)=O)cc3)nn(-c3ccc(Br)cc3)c2-c2ccccc2S1(=O)=O	> 50	12.1	7.4	> 166	Toxic	>22	21	–	–
CN1c2c(C(=O)Nc3ccc(NS(C)(=O)=O)cc3)nn(-c3ccc(Cl)c(Cl)c3)c2-c2ccccc2S1(=O)=O	> 50	2.7	9.7	> 168	Toxic	>17	–	–	–
Cc1ccccc1-n1nc(C(=O)Nc2ccc(NS(C)(=O)=O)cc2)c2c1-c1ccccc1S(=O)(=O)N2C	> 50	30.8	14.3	> 233	Toxic	>16	–	–	–
Cc1ccc(-n2nc(C(=O)Nc3ccc(NS(C)(=O)=O)cc3)c3c2-c2ccccc2S(=O)(=O)N3C)cc1	> 50	14.7	4.8	> 186	Non-toxic	39	19.6	–	–
